Drawing on ChEMBL document CHEMBL1131480, “Novel antipsychotic agents with dopamine autoreceptor agonist properties: synthesis and pharmacology of 7-[4-(4-phenyl-1-piperazinyl)butoxy]-3,4-dihydro-2(1H)-quinolinone derivatives” (1998), this text covers ED50 and Ratio for 38 compounds.

For assay [1], the species on record is Mus musculus. In words: post-synaptic DA receptor antagonist activity was evaluated by inhibition of the apomorphine-induced stereotyped behavior in mice. inactive at single given dose. The assay is classed as functional. The method, boiled down: (§1)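 Overnight-fasted mice (16-20 h), groups of 10, given compound orally 1 h before apomorphine 1.5 mg/kg sc in 0.9% saline. Stereotypy observed for 1 min every 10 min over 40 min, starting 20 min post-apomorphine, scored by a published scale. ED50 with 95% confidence limits by linear regression, µmol/kg po.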

The species entered for assay [2] is Mus musculus. In words: Inhibition of the GBL-induced increase in DOPA accumulation in mice(DA auto receptor agonist activity). In kind it is functional.
In assay [3] the target is T1, Alpha-1 adrenergic receptor (Mus musculus) (UniProt P97714+P97717+P97718). In words: Inhibition of noradrenaline lethal effects in mice as alpha-1 induced adrenoceptor antagonist activity. In kind it is functional.
T1 sequence (P97714 whole entry, looked up): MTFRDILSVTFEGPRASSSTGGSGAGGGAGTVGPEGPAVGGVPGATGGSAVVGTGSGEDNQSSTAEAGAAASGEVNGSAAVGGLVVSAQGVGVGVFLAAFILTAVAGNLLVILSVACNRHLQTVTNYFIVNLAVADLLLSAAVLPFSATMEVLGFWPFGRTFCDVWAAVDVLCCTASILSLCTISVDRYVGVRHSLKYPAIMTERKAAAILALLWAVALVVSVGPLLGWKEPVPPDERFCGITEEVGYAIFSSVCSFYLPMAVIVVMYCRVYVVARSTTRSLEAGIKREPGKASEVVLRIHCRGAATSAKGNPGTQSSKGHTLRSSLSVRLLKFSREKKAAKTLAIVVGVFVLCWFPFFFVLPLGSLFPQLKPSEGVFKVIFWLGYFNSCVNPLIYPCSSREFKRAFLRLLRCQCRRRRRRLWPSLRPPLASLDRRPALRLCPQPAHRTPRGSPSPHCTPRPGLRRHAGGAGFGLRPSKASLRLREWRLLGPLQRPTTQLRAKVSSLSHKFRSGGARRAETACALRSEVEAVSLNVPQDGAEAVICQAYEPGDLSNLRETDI
T1 sequence (P97717 whole entry, looked up): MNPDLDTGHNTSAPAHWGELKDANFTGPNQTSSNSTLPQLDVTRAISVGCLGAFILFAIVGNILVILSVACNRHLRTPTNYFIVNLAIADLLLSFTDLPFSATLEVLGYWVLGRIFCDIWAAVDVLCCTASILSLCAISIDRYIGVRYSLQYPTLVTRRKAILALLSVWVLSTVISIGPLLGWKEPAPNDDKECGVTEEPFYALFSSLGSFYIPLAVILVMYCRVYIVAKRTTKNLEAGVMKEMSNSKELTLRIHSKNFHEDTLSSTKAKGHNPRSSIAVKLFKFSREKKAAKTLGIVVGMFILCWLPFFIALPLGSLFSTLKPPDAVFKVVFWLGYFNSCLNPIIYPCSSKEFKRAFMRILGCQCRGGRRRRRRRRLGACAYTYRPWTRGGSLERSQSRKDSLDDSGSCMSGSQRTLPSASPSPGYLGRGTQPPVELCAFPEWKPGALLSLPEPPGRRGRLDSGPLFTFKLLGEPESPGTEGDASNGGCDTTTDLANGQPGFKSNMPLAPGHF
T1 sequence (P97718 whole entry, looked up): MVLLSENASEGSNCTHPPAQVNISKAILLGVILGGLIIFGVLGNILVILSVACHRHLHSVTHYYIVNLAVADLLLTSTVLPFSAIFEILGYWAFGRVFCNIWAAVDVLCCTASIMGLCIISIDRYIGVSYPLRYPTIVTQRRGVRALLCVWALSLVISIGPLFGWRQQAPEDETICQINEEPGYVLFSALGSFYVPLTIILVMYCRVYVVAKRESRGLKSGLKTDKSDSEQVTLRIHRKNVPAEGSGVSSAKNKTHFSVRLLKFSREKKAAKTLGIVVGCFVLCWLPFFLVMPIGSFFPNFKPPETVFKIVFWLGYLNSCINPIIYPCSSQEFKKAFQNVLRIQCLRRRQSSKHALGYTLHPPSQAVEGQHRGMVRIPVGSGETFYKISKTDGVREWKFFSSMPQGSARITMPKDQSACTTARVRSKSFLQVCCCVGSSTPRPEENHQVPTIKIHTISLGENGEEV
The nature of assay [4]: ratio between ED50 values of DA receptor antagonist activity and catalepsy. The assay is classed as functional.
The species named for assay [5] is Rattus norvegicus. Briefly: Inhibition of the APO-induced stereotyped behavior in rats.
The species entered for assay [6] is Rattus norvegicus. Briefly: Inhibition of the GBL-induced increase in DOPA synthesis in rats.
For assay [7], the system named is Dopamine D2 receptor (Mus musculus). Briefly: post-synaptic dopamine […] antagonist activity evaluated by inhibition of the apomorphine-induced stereotyped behavior in mice.
Assay [8] is filed under the species Mus musculus. Briefly: Induction of catalepsy in mice. The assay is classed as functional.
The species named for assay [9] is Mus musculus. Briefly: post-synaptic DA receptor antagonist activity was evaluated by inhibition of the apomorphine-induced stereotyped behavior in mice. inactive at below given dose. In kind it is functional. The method, boiled down: as §1
Assay [10] addresses T1, Alpha-1 adrenergic receptor (Mus musculus). In words: Inhibition of the lethal effects of noradrenaline in mice (alpha-1 induced adrenoceptor antagonist activity). The assay is classed as functional.
Assay [11] is filed under the species Mus musculus. Briefly: Inhibition of the GBL-induced increase in DOPA accumulation in mice(DA auto receptor agonist activity); IA = inactive. In kind it is functional, organism-based.
The species named for assay [12] is Mus musculus. In words: Inhibition of the GBL-induced increase in DOPA synthesis in mice; IA = inactive. The assay is classed as functional, organism-based.
The species named for assay [13] is Rattus norvegicus. Briefly: Inhibition of the APO-induced stereotyped behavior in rats.
The species named for assay [14] is Mus musculus. In words: post-synaptic DA receptor antagonist activity was evaluated by inhibition of the apomorphine-induced stereotyped behavior in mice. 51% inhibition at single given dose. The assay is classed as functional. The method, boiled down:
as §1

The species entered for assay [15] is Mus musculus. Briefly: post-synaptic DA receptor antagonist activity was evaluated by inhibition of the apomorphine-induced stereotyped behavior in mice. 49% inhibition at single given dose. In kind it is functional. In a few lines:
as §1

The species named for assay [16] is Mus musculus. In words: Induction of catalepsy in mice. The assay is classed as functional.

The structures appear in SMILES notation. Active and inactive are the calls of the source. The calls are words filed in the database; no cut-off is given here.

`Nc1ccccc1N1CCN(CCCCOc2ccc3c(c2)NC(=O)CC3)CC1`: the ED50 in the assay listed under Mus musculus [1] (read-out: ED50) is > 25 µmol/kg.
Consider `Cc1cccc(N2CCN(CCCOc3ccc4ccc(O)nc4c3)CC2)c1C`, for which the ED50 stood at 3.5 µmol/kg in the assay listed under Mus musculus [2]; 151 µmol/kg in assay [3]; 1860 µmol/kg in the assay filed under Rattus norvegicus [5]; 15.1 µmol/kg in the assay listed under Rattus norvegicus [6]; 41.3 µmol/kg in assay [7]. In addition, the Ratio in assay [4] is > 1.4.
On to `Cc1c(Br)cccc1N1CCN(CCCCOc2ccc3ccc(O)nc3c2)CC1`, for which the ED50 in assay [7] is 2.1 µmol/kg.
As for `O=C1CCc2ccc(OCCCCN3CCN(c4cc(Cl)cc(Cl)c4Cl)CC3)cc2N1`, the ED50 in the assay filed under Mus musculus [2] is > 21 µmol/kg; in assay [3], > 265 µmol/kg.
As to `Cc1c(Br)cccc1N1CCN(CCCCOc2ccc3c(c2)NC(=O)CC3)CC1`, the ED50 in the assay filed under Mus musculus [2] was found to be 1.3 µmol/kg.
With `O=C1CCc2ccc(OCCCCN3CCN(c4c(Cl)cccc4Cl)CC3)cc2N1`, the ED50 in the assay filed under Mus musculus [1] (read-out: ED50) is > 7 µmol/kg.
As for `Cc1c(Cl)cccc1N1CCN(CCCCOc2ccc3c(c2)NC(=O)CC3)CC1`, the ED50 in the assay filed under Mus musculus [8] is 5.6 µmol/kg; in the assay filed under Mus musculus [2], 3.5 µmol/kg; in [3], > 299 µmol/kg.
With `O=C1CCc2ccc(OCCCCN3CCN(c4ccccc4)CC3)cc2N1`, the ED50 in the assay listed under Mus musculus [9] is > 28 µmol/kg.
On the same count and under the same terms, next, `Cc1ccc(Cl)cc1N1CCN(CCCCOc2ccc3c(c2)NC(=O)CC3)CC1`: > 23 µmol/kg.
As for `O=C1CCc2ccc(OCCCCN3CCN(c4cc(Cl)cc(Cl)c4)CC3)cc2N1`, the ED50 in the assay listed under Mus musculus [2] was > 22 µmol/kg; in [10], > 256 µmol/kg.
For `N#Cc1ccccc1N1CCN(CCCCOc2ccc3c(c2)NC(=O)CC3)CC1`, the median effective dose (ED50) in the assay listed under Mus musculus [1] (read-out: ED50) was > 23 µmol/kg.
`O=C(CCCN1CCC(O)(c2ccc(Cl)cc2)CC1)c1ccc(F)cc1` [HALOPERIDOL]: the ED50 in the assay filed under Mus musculus [8] was 0.9 µmol/kg; in assay [3], > 341 µmol/kg; in the assay listed under Rattus norvegicus [13], 1.1 µmol/kg. Moreover, the ED50 result in the assay filed under Mus musculus [11] and in the assay listed under Mus musculus [12] was “inactive” each time.
As to `Cc1c(N)cccc1N1CCN(CCCCOc2ccc3c(c2)NC(=O)CC3)CC1`, the 50% effective dose (ED50) in the assay listed under Mus musculus [9] is > 25 µmol/kg.
For the compound `O=C1CCc2ccc(OCCCCN3CCN(c4ccc(Cl)c(Cl)c4)CC3)cc2N1`, in the assay filed under Mus musculus [1] (read-out: ED50), the ED50 was > 7 µmol/kg.
Take `Cc1cccc(N2CCN(CCCCOc3ccc4c(c3)NC(=O)CC4)CC2)c1Br`: the ED50 in the assay listed under Mus musculus [2] is > 21 µmol/kg.
With `O=C1CCc2ccc(OCCCCN3CCN(c4ccc(Cl)cc4)CC3)cc2N1`, the median effective dose (ED50) in the assay filed under Mus musculus [9] is > 8 µmol/kg.
With `O=C1CCc2ccc(OCCCCN3CCN(c4cccc(Cl)c4Cl)CC3)cc2N1` [ARIPIPRAZOLE], the ED50 was 5.1 µmol/kg in the assay listed under Mus musculus [2]; > 286 µmol/kg in assay [10]; > 22 µmol/kg in the assay filed under Mus musculus [1]; 11.8 µmol/kg in the assay filed under Rattus norvegicus [13]; 6.9 µmol/kg in the assay listed under Rattus norvegicus [6].
For `O=C1CCc2ccc(OCCCCN3CCN(c4ccc(Cl)cc4Cl)CC3)cc2N1`, in the assay filed under Mus musculus [9], the ED50 was > 7 µmol/kg.
Take `Cc1c(C#N)cccc1N1CCN(CCCCOc2ccc3c(c2)NC(=O)CC3)CC1`: the ED50 in assay [7] stood at 4.1 µmol/kg.
As for `O=C1CCc2ccc(OCCCCN3CCN(c4ccccc4[N+](=O)[O-])CC3)cc2N1`, in the assay listed under Mus musculus [9], the ED50 was > 7 µmol/kg.
In the case of `Cc1c(N2CCN(CCCCOc3ccc4c(c3)NC(=O)CC4)CC2)cccc1[N+](=O)[O-]`, the ED50 in the assay filed under Mus musculus [8] was 5.9 µmol/kg; in the assay filed under Mus musculus [2], > 23 µmol/kg; in assay [3], > 146 µmol/kg; in assay [7], 0.7 µmol/kg. Also, the Ratio in [4] was determined as 8.7.
On to `Cc1cc(Br)ccc1N1CCN(CCCCOc2ccc3c(c2)NC(=O)CC3)CC1`, for which the 50% effect level in the assay listed under Mus musculus [14] (ED50) was put at a dose of 21 µmol/kg.
As to `Cc1cccc(N2CCN(CCCCOc3ccc4ccc(O)nc4c3)CC2)c1C`, the median effective dose (ED50) is 10.5 µmol/kg in the assay filed under Mus musculus [8], 3.9 µmol/kg in the assay filed under Mus musculus [2], > 156 µmol/kg in assay [10] and 3.4 µmol/kg in assay [7]. Moreover, the Ratio in assay [4] amounted to 3.1.
For `Cc1c(O)cccc1N1CCN(CCCCOc2ccc3c(c2)NC(=O)CC3)CC1`, in the assay filed under Mus musculus [1] (read-out: ED50), the ED50 is > 8 µmol/kg.
As for `O=C1CCc2cc(OCCCCN3CCN(c4cccc(Cl)c4Cl)CC3)ccc2N1`, the ED50 in the assay filed under Mus musculus [9] was > 22 µmol/kg.
The compound `Cc1c(F)cccc1N1CCN(CCCCOc2ccc3c(c2)NC(=O)CC3)CC1` displayed an ED50 in the assay filed under Mus musculus [15] of 7.2 µmol/kg.
Regarding `CN(C)CCCN1c2ccccc2Sc2ccc(Cl)cc21` [CHLORPROMAZINE], the ED50 entry in the assay listed under Mus musculus [11] and in the assay filed under Mus musculus [12] was “inactive” throughout. The ED50 is 19.7 µmol/kg in [3] and 28.4 µmol/kg in the assay listed under Rattus norvegicus [13].
Turning to `Cc1cccc(N2CCN(CCCCOc3ccc4c(c3)NC(=O)CC4)CC2)c1C`, the ED50 is 13.5 µmol/kg in the assay filed under Mus musculus [8], 9.1 µmol/kg in the assay listed under Mus musculus [2] and > 314 µmol/kg in assay [10].
For the compound `O=C1CCc2c(cccc2OCCCCN2CCN(c3cccc(Cl)c3Cl)CC2)N1`, the ED50 in the assay filed under Mus musculus [1] (read-out: ED50) is > 22 µmol/kg.
As to `CC(=O)Nc1cccc(N2CCN(CCCCOc3ccc4c(c3)NC(=O)CC4)CC2)c1C`, in the assay listed under Mus musculus [9], the ED50 is > 25 µmol/kg.
On the same count and under the same terms, the result for `Cc1ccc(N2CCN(CCCCOc3ccc4c(c3)NC(=O)CC4)CC2)cc1Cl` reads > 7 µmol/kg.
Turning to `CCOc1ccccc1N1CCN(CCCCOc2ccc3ccc(O)nc3c2)CC1`, the ED50 is > 20 µmol/kg in the assay listed under Mus musculus [2], > 127 µmol/kg in assay [10] and 0.24 µmol/kg in [7].
Turning to `Cc1cccc(N2CCN(CCCCOc3ccc4c(c3)NC(=O)CC4)CC2)c1Cl`, the median effective dose (ED50) in the assay listed under Mus musculus [16] was 1.4 µmol/kg; in the assay filed under Mus musculus [2], > 23 µmol/kg; in assay [10], > 150 µmol/kg.
Take `Cc1c(Cl)cccc1N1CCN(CCCCCOc2ccc3c(c2)NC(=O)CC3)CC1`: the ED50 in the assay listed under Mus musculus [9] was > 23 µmol/kg.
With `Oc1ccc2ccc(OCCCCN3CCN(c4cccc(Cl)c4Cl)CC3)cc2n1`, the results for the ED50 (in the assay listed under Mus musculus [2]; in assay [10]; in [7]) were > 22 µmol/kg, > 287 µmol/kg and 0.9 µmol/kg, respectively.
For the compound `CCOc1ccccc1N1CCN(CCCCOc2ccc3c(c2)NC(=O)CC3)CC1`, the ED50 in the assay listed under Mus musculus [8] was 4.4 µmol/kg; in the assay filed under Mus musculus [2], 0.65 µmol/kg; in assay [3], 7 µmol/kg.
On to `Cc1c(Cl)cccc1N1CCN(CCCCOc2ccc3ccc(O)nc3c2)CC1`, for which the ED50 was 12.6 µmol/kg in the assay listed under Mus musculus [8], 20.1 µmol/kg in the assay listed under Mus musculus [2], > 299 µmol/kg in assay [10] and 2.8 µmol/kg in assay [7]. The Ratio in [4] came out at 4.5.
For `Cc1cccc(N2CCN(CCCOc3ccc4c(c3)NC(=O)CC4)CC2)c1C`, in assay [7], the median effective dose (ED50) came out at 26 µmol/kg.

A word on the ED50: it is the dose at which the effect has come halfway, by size or by number of responders.
